Screening results from PubChem.
ZTA DNA inh = blocks Epstein-Barr virus ZTA, an EBNA-1 counter-screen | ZTA-DNA binding, fluorescence polarization | inhibition, % at 11 µM | 0.15% of 320,000 active | P03206; in the data active = inhibition above about 33%
Target sequence (P03206 whole entry, looked up): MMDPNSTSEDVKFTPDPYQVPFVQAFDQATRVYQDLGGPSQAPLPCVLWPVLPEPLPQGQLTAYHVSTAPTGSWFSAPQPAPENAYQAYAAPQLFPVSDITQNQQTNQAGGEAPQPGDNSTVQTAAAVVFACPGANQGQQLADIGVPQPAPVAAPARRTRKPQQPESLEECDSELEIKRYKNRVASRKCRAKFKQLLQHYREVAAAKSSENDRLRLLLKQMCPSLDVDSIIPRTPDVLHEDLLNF
NS3 helicase inh = inhibitors of HCV NS3 helicase, primary screen, biochemical, Cy5 molecular beacon fluorescence; NS3 helicase DNA unwinding; Hepatitis C virus NS3 helicase; AID 1800, 2009; 0.56% of 290,000 active; inhibition, % at 10.9 µM;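 active = inhibition above the mean of all tested compounds plus 3 SD, set per campaign, cut at about 35% in these data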;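 also: 0% = DMSO wells and 100% = thioflavine S control wells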
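Assay system: hepatitis C virus NS3 helicase domain fragment enzyme. Also added: annealed dual-labelled DNA beacon duplex, ATP-started. Timing: 1 h reaction at 25 °C, ATP-initiated. Technique: Cy5 fluorescence at 0 and 60 min, beacon hairpin quenching. Evaluation: % inhibition of unwinding. Replication: one well per compound.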
PP1 inh = PP1-alpha phosphatase inhibitors, primary screen, counter-screen for PP5 inhibitor project, biochemical, fluorescence, OMFP substrate, single point; purified PP1alpha; inhibition, % at 6.7 µM; 0.9% of 320,000 active;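 active = inhibition above the mean inhibition of all tested compounds plus 3 SD, computed separately for each screening campaign, cut at about 15% in these data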
Target sequence (P62136 whole entry, looked up): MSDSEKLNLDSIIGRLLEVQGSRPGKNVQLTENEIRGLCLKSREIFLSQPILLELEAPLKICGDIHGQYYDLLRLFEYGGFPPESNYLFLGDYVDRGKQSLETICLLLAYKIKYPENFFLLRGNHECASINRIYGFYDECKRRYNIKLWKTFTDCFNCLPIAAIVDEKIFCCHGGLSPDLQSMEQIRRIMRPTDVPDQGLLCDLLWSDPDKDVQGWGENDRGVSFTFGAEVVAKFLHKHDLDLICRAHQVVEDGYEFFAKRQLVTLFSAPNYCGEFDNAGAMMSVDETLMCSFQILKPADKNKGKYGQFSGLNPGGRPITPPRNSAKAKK
EBNA-1 inhibitor = EBNA-1 DNA-binding inhibitors, primary screen, biochemical, fluorescence polarization; 0.34% of 300,000 active; inhibition, % at 14.8 µM; AID 1950, 2009; in the data active = inhibition above about 28%
core dimer inh = inhibitors of HCV core protein dimerization, primary screen, biochemical, TR-FRET, high-throughput; TR-FRET GST/Flag-core106 dimerization, 1536-well; inhibition, % at 5 µM; 0.33% of 300,000 active;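 active = inhibition above the mean of all tested compounds plus 3 SD, set per screening campaign, cut at about 45% in these data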
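Assay system: GST-tagged and Flag-tagged HCV core protein residues 1-106 / Times: compound-protein-antibody incubation 4 h at 22.5 °C / Signal: time-resolved FRET, ex 340 nm, em 617 and 671 nm / Evaluation: % inhibition based on acceptor/donor emission ratio / Benchmarks: wells lacking GST-core106 and wells with excess unlabelled core106 / Repeats: singlicate, one well per compound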
NS3 hel confirm = HCV NS3 helicase inhibitors, retest, confirmation, biochemical, Cy5 molecular beacon fluorescence, triplicate | shares compounds with NS3 helicase inh | inhibition, % at 10.9 µM | NS3 helicase DNA unwinding | AID 1943, 2009 | 31% of 1,600 active;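 active = inhibition above the mean of all tested compounds plus 3 SD, cutoff set per campaign, cut at about 36% in these data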
DNA FID counter = compounds displacing fluorescent DNA intercalator, artefact control for HCV NS3 helicase inhibitor project, biochemical, FID fluorescence, triplicate; inhibition, % at 7.9 µM; shares compounds with NS3 helicase inh; DNA fluorescent intercalator displacement; 4% of 1,600 active; in the data active = inhibition above about 37%;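 also: 0% = vehicle and 100% = reference compound; higher means more displacement of ethidium bromide from the DNA hairpin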
Starred values were filed as active, the others as inactive; . = no result given. Rows were chosen to be rich in hits. Some 1.9% of all compounds tested hit in one or more screens of this group.

SMILES | ZTA DNA inh | NS3 helicase inh | PP1 inh | EBNA-1 inhibitor | core dimer inh | NS3 hel confirm | DNA FID counter
COc1cccc(OCCOc2ccc(/C=C3/SC(=S)NC3=O)cc2)c1 | 18 | 48* | -3 | 1 | 40 | 54* | 13
O=C1CC(Nc2ccc(N3CCOCC3)cc2)C(=O)N1C1CCCCC1 (stereo not given) | -19 | 38* | 2 | 5 | -13 | -16 | -4
Cc1cccc(OCC(=O)Nc2nnc(-c3ccco3)s2)c1 | -6 | 41* | 9 | 11 | 4 | -17 | 2
CCOC(=O)c1cc(-c2ccc(N3CCOCC3)cc2)nn1-c1ccc(F)cc1F | -21 | 2 | 17* | -2 | 0 | . | .
O=C(NCC1CCN(Cc2ccc(Cl)cc2)CC1)C1CCCN(c2ncnc3c2nc2n3CCCCC2)C1 (stereo not given) | 2 | -52 | 6 | -6 | 3 | . | .
Cc1ccc(S(=O)(=O)N(C)C)cc1NC(=O)C(C)OC(=O)C1CCCC1 (stereo not given) | 7 | . | -3 | 5 | -3 | . | .
O=C(COC(=O)CC1CCCC1)Nc1ccc(Cl)cn1 | -16 | . | -3 | . | . | . | .
Cc1ccc(C(=O)C2=C(O)C(=O)N(Cc3cccnc3)C2c2cccc([N+](=O)[O-])c2)o1 (stereo not given) | 8 | 2 | -1 | 0 | -2 | . | .
COc1ccccc1N1CCN(/N=C/c2ccc(O)c(O)c2)CC1 | 8 | 37* | 0 | -11 | -4 | -1 | -7
O=S(=O)(Cc1noc(-c2ccc(Cl)cc2)n1)Cc1ccco1 | -9 | 52* | -2 | 1 | 0 | -11 | 0
CCOC(=O)c1sc(N2C(=O)C(O)=C(C(=O)c3ccco3)C2c2ccccc2)nc1C (stereo not given) | . | 29 | . | . | . | . | .
O=C(/C=C/c1ccco1)Nc1sc2c(c1C(=O)O)CCC2 | -8 | 47* | 3 | -3 | -6 | 19 | 19
Cc1cccc(NC(=O)Nc2cccc(C)n2)n1 | -7 | 39* | -2 | 1 | -6 | -8 | 1
Clc1cccc(/C=N/N2CCN(Cc3ccccc3)CC2)c1 | 5 | -8 | -1 | 14 | 2 | . | .
NC(=O)c1sc2nc(-c3ccco3)ccc2c1N | 11 | 74* | -2 | 4 | -17 | -6 | 0
O=C(/C=C/c1ccco1)NC(=S)Nc1cccc(C(=O)O)c1 | 21 | 52* | 1 | 5 | 9 | 30 | 11
Cc1c(OCC(=O)N2CCN(c3ccccc3)CC2)ccc2c3c(c(=O)oc12)CCCC3 | -14 | -2 | 2 | -6 | -2 | . | .
COc1ccc([N+](=O)[O-])cc1NC(=S)NC(C)=O | -3 | 0 | -3 | 7 | -1 | . | .
Cc1ccc(/C([O-])=C(/C(=S)Nc2ccc(SC(F)F)cc2)[n+]2ccccc2)cc1[N+](=O)[O-] | -4 | 0 | 4 | -15 | 21 | . | .
O=C(NCCCN1CCCC(O)C1)c1cc(COc2ccc(F)cc2F)on1 (stereo not given) | 0 | -5 | -1 | 7 | 3 | . | .
O=C(C1=C(O)C(=O)N(c2ncccn2)C1c1ccc(Cl)c(Cl)c1)c1ccco1 (stereo not given) | 10 | 24 | 6 | 9 | 5 | . | .
CC(=O)N1C=Cc2c(c(C)c3c([nH]c4ccccc43)c2C)C1 | . | 39* | . | . | . | 23 | 35
O=C(/C=C/c1cccs1)Nc1ccncc1 | -2 | -20 | -1 | 0 | -5 | . | .
CCCCNc1ccc(C(CC(N)=O)NC(=O)Cc2cccc3ccccc23)cc1[N+](=O)[O-] (stereo not given) | -3 | . | 1 | -5 | -3 | . | .
COCCNC(=O)CSc1ncnc2sccc12 | 5 | 17 | -2 | 5 | -3 | . | .
SMILES | ZTA DNA inh | NS3 helicase inh | PP1 inh | EBNA-1 inhibitor | core dimer inh | NS3 hel confirm | DNA FID counter
Cc1ccc(S(=O)(=O)NC(=O)c2cc(C)n(C3CC3)c2C)cc1 | -14 | 38* | 0 | 2 | -5 | -18 | -7
COC(=O)C1CN(C(=O)COc2ccc(Cl)c(C)c2)c2ccccc2O1 (stereo not given) | 1 | -17 | -5 | -1 | 3 | . | .
O=C(COc1ccccc1)N/N=C/c1ccc([N+](=O)[O-])o1 | 0 | 41* | -5 | -6 | 0 | -7 | 15
CCN(CC)c1ccc(/C=C(\C#N)c2nc(-c3cccs3)c(NC(C)=O)s2)cc1 | . | 45* | . | . | . | -15 | 14
CC(=O)c1ccc(NC(=O)CS(=O)(=O)c2cn(CC(=O)N3CCOCC3)c3ccccc23)cc1 | -26 | 5 | -2 | -3 | -15 | . | .
Cc1ccc(-c2csc(NC(=O)c3cccc(S(=O)(=O)N4CCN(C)CC4)c3)n2)cc1 | 9 | -51 | -3 | 0 | -1 | . | .
COCCN(CCOC)C(=O)c1ccc(CSc2nc3ccccc3s2)cc1 | 4 | -11 | 0 | 2 | 2 | . | .
Cc1nn(-c2ccccc2)c2c1C1(C(=O)N(C)c3ccccc31)C(C#N)=C(N)O2 (stereo not given) | -6 | 42* | 2 | 2 | -11 | -21 | -27
CCN(CC)S(=O)(=O)c1cc(OC)ccc1N=Nc1ccc(O)c2ncccc12 | . | 50* | . | . | . | 68* | -3
O=C(O)c1cc(/C=C/C(=O)c2cc(F)ccc2O)c2c(c1)COCO2 | 1 | 49* | -5 | -2 | 5 | 52* | -16
CN(C)c1ccc(N=Nc2ccc(C(=O)O)cc2)cc1 | 2 | 63* | 1 | -8 | -14 | -20 | -3
COc1ccc(/C(O)=C2/C(=O)C(=O)N(c3ccccn3)C2c2cccc(Cl)c2)cc1 (stereo not given) | -1 | 44* | 15 | 8 | 14 | 44* | -30
COCCn1c(=NC(=O)CSCC(=O)N2CCOCC2)sc2cc(C)ccc21 | -15 | -4 | -1 | -3 | -1 | . | .
CCOC(=O)C1(Cc2cccc(Cl)c2)CCCN(C(=O)CCN2CCCC2=O)C1 (stereo not given) | -7 | 65* | 0 | 10 | -7 | -12 | -38
CCCNc1c(F)c(F)c2c(C)c3ccccc3nc2c1F | 6 | 41* | 3 | 4 | 24 | 12 | -8
NS(=O)(=O)c1ccc(CCNC(=O)c2cc3ccccc3s2)cc1 | -6 | 51* | 7 | 9 | -17 | -3 | -6
CCc1ccc2[nH]c3nc(SCCN4CCOCC4)nnc3c2c1 | 1 | -17 | 3 | -6 | -1 | . | .
CC(/C=N/n1c(-c2ccc(Cl)cc2)n[nH]c1=S)=C\c1ccco1 | 1 | 19 | 1 | 0 | 41 | . | .
